In ChEMBL document CHEMBL4004837, “Synthesis and Characterization of Urofuranoic Acids: In Vivo Metabolism of 2-(2-Carboxyethyl)-4-methyl-5-propylfuran-3-carboxylic Acid (CMPF) and Effects on in Vitro Insulin Secretion” (J Med Chem, 2017):

Experiments:
[1] = tested on: Hepatocyte; experiment: Cytotoxicity against mouse primary hepatocytes assessed as fold change in capase3/7 activity by Caspase-Glo 3/7 assay relative to DMSO; format: cell-based
[2] = tested on: HEK293; experiment: Cytotoxicity against HEK293 cells assessed as fold change in capase3/7 activity by Caspase-Glo 3/7 assay relative to DMSO; format: cell-based; conditions: human
[3] = target: CYP3A4 (Homo sapiens, UniProt P08684); experiment: Inhibition of human microsomal CYP3A4 at 10 uM after 3 mins by single quad LC/MS analysis; format: ADME; conditions: microsomes
[4] = target: CYP2C9 (Homo sapiens, UniProt P11712); experiment: Inhibition of human microsomal CYP2C9 at 10 uM after 10 mins by single quad LC/MS analysis; format: ADME; conditions: microsomes
[5] = target: CYP2D6 (Homo sapiens, UniProt P10635); experiment: Inhibition of human microsomal CYP2D6 at 10 uM after 3 mins by single quad LC/MS analysis; format: ADME; conditions: microsomes
[6] = Drug metabolism in human microsomes at 4 uM after 30 mins by single quad LC/MS analysis; format: ADME, Microsome; conditions: read-out: Drug metabolism
[7] = Drug metabolism in mouse microsomes at 4 uM after 30 mins by single quad LC/MS analysis; format: ADME, Microsome; conditions: read-out: Drug metabolism
[8] = Suppression of high glucose stimulated insulin secretion in mouse pancreatic islets at 200 uM treated for 24 hrs followed by glucose stimulation for 20 mins by HTRF assay relative to control; format: ADME, cell-based; conditions: pancreatic islet
Method in brief: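 Mouse islet screening assay in high-glucose (20 mM) medium with compounds at 200 µM. Insulin secretion is expressed as fold change relative to vehicle. Mean of n = 4 experiments with SEM; significance by Student's t-test, p ≤ 0.05.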

[9] = Suppression of glucose stimulated insulin secretion in mouse pancreatic islet at 200 uM incubated for 24 hrs followed by glucose stimulation for 20 mins by HTRF assay relative to control
[10] = Suppression of glucose-stimulated insulin secretion in mouse pancreatic islet at 200 uM incubated for 24 hrs followed by glucose stimulation for 20 mins by HTRF assay; format: ADME, cell-based
Method in brief: (§1)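 Mouse islets treated with compounds at 200 µM. Insulin secretion was then measured under low- and high-glucose GSIS conditions and under KCl stimulation, and intracellular insulin content was measured. Mean of n = 4-5 experiments with SEM.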

[11] = Effect on insulin content in KCl-stimulated mouse pancreatic islet at 200 uM incubated for 24 hrs followed by KCl stimulation for 20 mins by HTRF assay; format: ADME, cell-based; method in brief: as §1
[12] = Effect on insulin content in glucose-stimulated mouse pancreatic islet at 200 uM incubated for 24 hrs followed by glucose stimulation for 20 mins by HTRF assay; format: ADME, cell-based; method in brief: as §1
[13] = Suppression of KCl-stimulated insulin secretion in mouse pancreatic islet at 200 uM incubated for 24 hrs followed by KCl stimulation for 20 mins by HTRF assay; format: ADME, cell-based; method in brief: as §1
[14] = Passive permeability in MDCK cells; format: ADME, cell-based, Canis lupus familiaris; conditions: dog

Chain of CYP3A4 (P08684 whole entry): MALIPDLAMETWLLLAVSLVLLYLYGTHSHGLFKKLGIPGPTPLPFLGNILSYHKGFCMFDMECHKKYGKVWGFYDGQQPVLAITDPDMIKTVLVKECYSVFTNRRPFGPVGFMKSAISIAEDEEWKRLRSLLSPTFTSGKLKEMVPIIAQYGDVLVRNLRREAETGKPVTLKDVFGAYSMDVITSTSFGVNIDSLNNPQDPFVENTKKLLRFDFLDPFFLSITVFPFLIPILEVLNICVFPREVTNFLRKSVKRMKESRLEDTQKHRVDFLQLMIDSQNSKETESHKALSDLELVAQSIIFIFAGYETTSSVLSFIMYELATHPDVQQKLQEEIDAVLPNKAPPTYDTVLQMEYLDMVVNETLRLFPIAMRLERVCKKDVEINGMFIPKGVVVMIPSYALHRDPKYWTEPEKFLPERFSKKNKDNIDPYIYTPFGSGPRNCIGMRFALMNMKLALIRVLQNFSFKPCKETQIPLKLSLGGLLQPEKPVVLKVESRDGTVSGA
Chain of CYP2C9 (P11712 whole entry): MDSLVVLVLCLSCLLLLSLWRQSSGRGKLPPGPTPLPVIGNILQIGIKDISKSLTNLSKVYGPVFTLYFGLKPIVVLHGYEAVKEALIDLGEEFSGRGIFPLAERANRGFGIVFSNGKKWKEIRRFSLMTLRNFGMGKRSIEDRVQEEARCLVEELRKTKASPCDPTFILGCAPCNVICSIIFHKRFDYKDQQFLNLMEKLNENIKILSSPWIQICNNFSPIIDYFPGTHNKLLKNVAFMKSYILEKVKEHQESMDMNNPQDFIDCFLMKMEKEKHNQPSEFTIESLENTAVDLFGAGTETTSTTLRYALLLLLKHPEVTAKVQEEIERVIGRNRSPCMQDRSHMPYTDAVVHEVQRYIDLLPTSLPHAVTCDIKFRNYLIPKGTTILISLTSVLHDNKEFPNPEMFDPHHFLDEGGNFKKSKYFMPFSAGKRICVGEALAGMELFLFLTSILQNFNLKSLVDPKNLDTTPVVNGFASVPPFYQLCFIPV
Chain of CYP2D6 (P10635 whole entry): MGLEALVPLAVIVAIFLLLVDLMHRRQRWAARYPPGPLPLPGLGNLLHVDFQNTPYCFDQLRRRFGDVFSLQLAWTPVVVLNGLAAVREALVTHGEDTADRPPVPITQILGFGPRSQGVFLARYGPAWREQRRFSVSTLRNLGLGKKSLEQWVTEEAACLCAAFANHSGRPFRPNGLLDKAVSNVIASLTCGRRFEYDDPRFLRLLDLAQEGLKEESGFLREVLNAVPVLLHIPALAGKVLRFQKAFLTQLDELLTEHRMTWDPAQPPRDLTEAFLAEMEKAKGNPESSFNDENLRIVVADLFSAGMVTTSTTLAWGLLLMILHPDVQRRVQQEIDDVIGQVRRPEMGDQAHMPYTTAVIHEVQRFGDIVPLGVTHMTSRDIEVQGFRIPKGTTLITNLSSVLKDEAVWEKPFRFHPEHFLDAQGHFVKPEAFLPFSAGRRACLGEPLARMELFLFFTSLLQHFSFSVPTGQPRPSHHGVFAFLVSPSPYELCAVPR

SMILES | inhibition at 0.05 h, 10 µM [3] [%] | inhibition at 10 min, 10 µM [4] [%] | inhibition at 0.05 h, 10 µM [5] [%] | metabolised at 0.5 h, 4 µM [6] [%] | metabolised at 0.5 h, 4 µM [7] [%] | permeability [14] | fold change (FC) [1] | fold change (FC) [2] | Activity [8] | Activity [9] | Activity [10] | Activity [11] | Activity [12] | Activity [13]
Cc1oc(CCC(=O)O)c(C(=O)O)c1C | – | – | – | – | – | – | 2 | 0.8 to 1 | – | – | – | – | – | –
CCC(=O)c1oc(CCC(=O)O)c(C(=O)O)c1C | 3 | 10 | 11 | – | – | – | 1.1 | 1 to 1.1 | – | – | – | – | – | –
CCCc1oc(CCC(=O)O)cc1C | 3 | 9 | 0 | 0 | 20 | – | 0.7 | 0.9 to 1 | – | – | – | – | – | –
CCCc1oc(CCC)c(C(=O)O)c1C | 13 | 18 | 5 | 21 | 51 | – | 1.4 | 1 to 2 | – | – | – | – | – | –
CCC(=O)c1oc(CCC(=O)OC)c(C(=O)OC)c1C | – | – | – | – | – | – | 1.5 | 1 to 1.1 | – | – | – | – | – | –
CCC[C@H]1C[C@H](C(=O)OC)[C@@H](CCC(=O)OC)O1 | – | – | – | – | – | – | 1.3 | 1 to 1.1 | – | – | – | – | – | –
CCc1oc(CCC(=O)OC)c(C(=O)OC)c1CC | – | – | – | – | – | – | 0.9 to 1 | 0.9 to 1 | Toxic | – | Toxic | Toxic | Toxic | Toxic
CCc1oc(CCC(=O)O)c(C(=O)O)c1CC | 0 | 17 | 3 | 0 | 21 | Impermeable | 1.1 | 1 | Non-Toxic | – | – | – | – | –
CCCC1(O)OC(O)(CCC(=O)OC)C(C(=O)OC)=C1C (centres undefined) | – | – | – | – | – | – | 0.3 | 0.9 to 1 | Non-Toxic | Non-Toxic | – | – | – | –
CCCC1(O)OC(O)(CCC(=O)O)C(C(=O)O)=C1C (centres undefined) | – | – | – | – | – | – | 0.9 | 1 to 1.1 | Non-Toxic | Non-Toxic | Non-Toxic | Non-Toxic | Non-Toxic | Non-Toxic
Cc1c(CCOCc2ccccc2)oc(CCC(=O)O)c1C(=O)O | – | – | – | – | – | – | 1.4 | 1.1 | – | – | – | – | – | –
CCCc1oc(C(=O)O)c(C)c1C | 0 | 0 | 0 | 20 | 0 | – | 2.2 | 1 to 1.2 | – | – | – | – | – | –
CCCc1oc(CCC(=O)OC)c(C(=O)OC)c1CCC | – | – | – | – | – | – | 0.8 to 0.9 | 1 to 1.1 | – | – | – | – | – | –
CCC[C@H]1C[C@H](C(=O)O)[C@@H](CCC(=O)O)O1 | – | – | – | – | – | – | 2 | 1 to 1.2 | – | – | – | – | – | –
COC(=O)CCc1oc(C)c(C)c1C(=O)OC | 22 | 3 | 12 | 0 | 16 | – | 0.8 | 1 to 1.1 | – | – | – | – | – | –

The next lines start with results.

inhibition at 0.05 h, 10 µM [3] [%] | inhibition at 10 min, 10 µM [4] [%] | inhibition at 0.05 h, 10 µM [5] [%] | metabolised at 0.5 h, 4 µM [6] [%] | metabolised at 0.5 h, 4 µM [7] [%] | permeability [14] | SMILES | fold change (FC) [1] | fold change (FC) [2] | Activity [8] | Activity [9] | Activity [10] | Activity [11] | Activity [12] | Activity [13]
48 | 2 | 20 | 16 | 76 | – | COC(=O)CCc1oc2c(c1C(=O)OC)CCCC2 | 0.4 | 1 to 1.1 | Toxic | Toxic | – | – | – | –
2 | 3 | 2 | 10 | 9 | – | CCCc1oc(CCCO)c(C(=O)O)c1C | 0.6 | 1 | Non-Toxic | Non-Toxic | – | – | – | –
59 | 27 | 28 | 49 | 60 | – | CCCCCc1oc(CCC(=O)OC)c(C(=O)OC)c1C | 1 to 1.2 | 1 to 1.2 | Non-Toxic | Non-Toxic | – | – | – | –
0 | 0 | 0 | 100 | 100 | – | CCCc1oc(CCCO)c(C(=O)OC)c1C | 0.6 | 1 to 1.1 | – | – | – | – | – | –
3 | 9 | 3 | 5 | 7 | – | CCCCCc1oc(CCC(=O)O)c(C(=O)O)c1C | 1.2 to 1.5 | 1 | Toxic | Toxic | – | – | – | –
0 | 0 | 0 | 3 | 7 | – | CCCc1oc(CCC(=O)O)c(C(=O)O)c1CCC | 1.6 to 1.8 | 1 | Toxic | – | – | – | – | –
21 | 0 | 0 | – | – | – | CCCc1oc(CCC(C)=O)c(C(C)=O)c1C | 0.3 | 0.9 | – | – | – | – | – | –
